From ChEMBL document CHEMBL3585285, “Amino Acid Thioester Derivatives: A Highly Promising Scaffold for the Development of Metallo-β-lactamase L1 Inhibitors” (ACS Med Chem Lett, 2015) come the findings set out here.

Experiment [1] is described as follows: Inhibition of Aeromonas veronii bv. sobria ImiS overexpressed in Escherichia coli BL21 (DE3) using imipenem as substrate incubated for 30 mins prior to testing by UV spectrophotometric analysis. The method in brief:
(§1)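 ImiS activity measured as imipenem hydrolysis monitored at 300 nm. Initial rates were taken with and without inhibitor, each in triplicate and averaged. IC50 is the inhibitor concentration giving a 50% drop in enzyme activity.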

For experiment [2], the target named is Metallo-beta-lactamase type 2 (Bacteroides fragilis) (UniProt P25910). The experiment is described as follows: Inhibition of Bacteroides fragilis CcrA overexpressed in Escherichia coli BL21 (DE3) using cefazolin as substrate up to 5 uM incubated for 30 mins prior to testing by UV spectrophotometric analysis. The procedure, abridged:
(§2)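 Each enzyme (CcrA or NDM-1) was assayed on cefazolin hydrolysis followed at 262 nm. Initial rates were measured in triplicate with or without inhibitor and averaged. IC50 is the concentration causing 50% loss of activity.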

Experiment [3] deals with Escherichia coli. The experiment in a line: Antibacterial activity against Escherichia coli assessed as cefazolin MIC after 12 hrs by macrodilution broth method (reference value: 64 ug/ml). Format: functional.
In experiment [4] the test system is Escherichia coli. The experiment is described as follows: Antibacterial activity against Escherichia coli assessed as imipenem MIC after 12 hrs by macrodilution broth method (reference value: 0.5 ug/ml). Format: functional.
Experiment [5] can be described thus: Inhibition of NDM1 (unknown origin) overexpressed in Escherichia coli BL21 (DE3) assessed as cefazolin MIC at 16 ug/ml after 12 hrs by macrodilution broth method. The method in brief: (§3)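 MICs of antibiotic were measured with and without inhibitor at a final 16 μg/mL in E. coli BL21(DE3) carrying pMSZ02-CcrA, pET26b-NDM-1, pET26b-ImiS or pET26b-L1, plus plasmid-free BL21(DE3) as a control. Cefazolin was the antibiotic for the CcrA, NDM-1 and L1 strains; imipenem was used for the ImiS strain.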

The target in experiment [6] is Metallo-beta-lactamase type 2 (Bacteroides fragilis) (UniProt P25910). The experiment in a line: Inhibition of Bacteroides fragilis CcrA overexpressed in Escherichia coli BL21 (DE3) assessed as cefazolin MIC at 16 ug/ml after 12 hrs by macrodilution broth method. The method in brief: as §3
Metallo-beta-lactamase type 2 (Bacteroides fragilis), sequence (P25910 whole entry): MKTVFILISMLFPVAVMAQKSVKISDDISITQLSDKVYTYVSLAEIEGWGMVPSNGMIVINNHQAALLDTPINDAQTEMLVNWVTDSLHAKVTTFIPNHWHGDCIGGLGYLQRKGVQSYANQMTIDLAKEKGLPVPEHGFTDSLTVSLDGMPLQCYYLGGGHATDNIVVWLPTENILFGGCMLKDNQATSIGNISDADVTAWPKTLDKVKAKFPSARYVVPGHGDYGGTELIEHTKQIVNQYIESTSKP
For experiment [7], the system named is Aeromonas veronii bv. sobria. The experiment in a line: Inhibition of Aeromonas veronii bv. sobria ImiS overexpressed in Escherichia coli BL21 (DE3) assessed as imipenem MIC at 16 ug/ml after 12 hrs by macrodilution broth method. The method in brief:
as §3

Experiment [8] addresses Beta-lactamase L1 (Stenotrophomonas maltophilia) (UniProt P52700). The experiment in a line: Inhibition of Stenotrophomonas maltophilia L1 overexpressed in Escherichia coli BL21 (DE3) assessed as cefazolin MIC at 16 ug/ml after 12 hrs by macrodilution broth method. The method in brief:
as §3

For experiment [9] the target is unchanged. The experiment in a line: Inhibition of Stenotrophomonas maltophilia L1 overexpressed in Escherichia coli BL21 (DE3) assessed as reduction of cefazolin MIC at 16 ug/ml after 12 hrs by macrodilution broth method relative to cefazolin-treated control. The method in brief: as §3
Experiment [10] has as its target T1, Beta-lactamase L1 (Stenotrophomonas maltophilia, UniProt P52700). The experiment is described as follows: Inhibition of Stenotrophomonas maltophilia L1 overexpressed in Escherichia coli BL21 (DE3) using cefazolin as substrate incubated for 30 mins prior to testing by UV spectrophotometric analysis.
The target in experiment [11] is T1, Beta-lactamase L1. The experiment in a line: Mixed-type inhibition of Stenotrophomonas maltophilia L1 overexpressed in Escherichia coli BL21 (DE3) using cefazolin as substrate incubated for 30 mins prior to testing by Lineweaver-Burk plot analysis.
Experiment [12] has as its system Escherichia coli. The experiment is described as follows: Antibacterial activity against Escherichia coli after 12 hrs by macrodilution broth method. In kind it is functional.
Experiment [13] can be described thus: Inhibition of NDM1 (unknown origin) overexpressed in Escherichia coli BL21 (DE3) using cefazolin as substrate incubated for 30 mins prior to testing by UV spectrophotometric analysis. The method in brief: as §2
The target in experiment [14] is Metallo-beta-lactamase type 2 (Bacteroides fragilis, UniProt P25910). The experiment in a line: Inhibition of Bacteroides fragilis CcrA overexpressed in Escherichia coli BL21 (DE3) using cefazolin as substrate incubated for 30 mins prior to testing by UV spectrophotometric analysis. The method in brief: as §2
Metallo-beta-lactamase type 2, sequence (P25910 whole entry): as above
In experiment [15] the test system is Aeromonas veronii bv. sobria. The experiment in a line: Inhibition of Aeromonas veronii bv. sobria ImiS overexpressed in Escherichia coli BL21 (DE3) using imipenem as substrate up to 5 uM incubated for 30 mins prior to testing by UV spectrophotometric analysis. The procedure, abridged: as §1

The structures appear in SMILES notation. Values after ≈ are worked out from the molar mass of the structure shown. Active and inactive are the calls of the source. No cut-off for these calls is given here.

A word on the IC50: it is the midpoint of a concentration-inhibition curve. Read a low IC50 as greater potency in that assay. A word on the Ki: it is a dissociation constant, usually derived from enzyme kinetics or from competition with a known ligand. A low value points to higher affinity.

T1 sequence (P52700 whole entry): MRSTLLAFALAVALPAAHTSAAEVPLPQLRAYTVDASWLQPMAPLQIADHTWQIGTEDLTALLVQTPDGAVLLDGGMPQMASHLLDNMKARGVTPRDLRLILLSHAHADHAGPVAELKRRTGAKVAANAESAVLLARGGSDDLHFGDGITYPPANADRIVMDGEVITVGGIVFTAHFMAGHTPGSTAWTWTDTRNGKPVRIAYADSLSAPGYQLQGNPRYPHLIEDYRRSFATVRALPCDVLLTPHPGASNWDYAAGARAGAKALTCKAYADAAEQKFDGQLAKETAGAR
Beta-lactamase L1 (Stenotrophomonas maltophilia), sequence (P52700 34-290 limits assumed): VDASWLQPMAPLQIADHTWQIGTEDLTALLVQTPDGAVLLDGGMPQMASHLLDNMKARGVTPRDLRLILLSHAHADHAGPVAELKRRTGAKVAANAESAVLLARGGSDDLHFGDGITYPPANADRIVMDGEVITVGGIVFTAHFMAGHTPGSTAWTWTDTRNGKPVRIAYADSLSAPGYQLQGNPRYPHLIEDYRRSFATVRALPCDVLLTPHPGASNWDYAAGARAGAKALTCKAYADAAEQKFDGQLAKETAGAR

As to `O=C(O)CSC(=O)[C@H](CO)NC(=O)Cc1cccs1`, the IC50 in [1] worked out at 60.1 µM; on Beta-lactamase L1 [10], 1490 nM. For the same compound, the inhibition entry in [2] is “inactive”. The MIC turned out to be 64 µg/mL with Escherichia coli [3]; 0.5 µg/mL in the experiment with Escherichia coli [4]; 8 µg/mL in experiment [5]; 4 µg/mL in experiment [6]; 1 µg/mL in [7]; 4 µg/mL in experiment [8]. Moreover, the fold change (FC) in experiment [9] was determined as 2. At Beta-lactamase L1 [11], this compound returned a Ki of 170 nM.
For `C[C@@H](O)[C@H]1C(=O)N2C(C(=O)O)=C(SCCNC=N)C[C@H]12` [IMIPENEM ANHYDROUS], the MIC against Escherichia coli [12] came out at 0.5 µg/mL (≈ 1.67 µM).
In turn, `Cc1nnc(SCC2=C(C(=O)O)N3C(=O)[C@@H](NC(=O)Cn4cnnn4)[C@H]3SC2)s1` [CEFAZOLIN] showed an MIC against Escherichia coli [12] of 64 µg/mL (≈ 141 µM).
`CC(C)[C@H](NC(=O)Cc1cccs1)C(=O)SCC(=O)O`: the IC50 amounted to 12.4 µM in experiment [13], 38.5 µM in [14], 18.9 µM in [1] and 450 nM against Beta-lactamase L1 [10]. The MIC is > 64 µg/mL in the experiment on Escherichia coli [3]; 0.5 µg/mL with Escherichia coli [4]; 4 µg/mL in experiment [5]; 4 µg/mL in experiment [6]; 1 µg/mL in experiment [7]; 4 µg/mL in experiment [8]. In addition, the fold change (FC) in experiment [9] turned out to be 2. For the same compound, the inhibition constant (Ki) on Beta-lactamase L1 [11] turned out to be 280 nM.
For `O=C(O)CSC(=O)[C@H](Cc1c[nH]c2ccccc12)NC(=O)Cc1cccs1`, the inhibition entry in [15] and in experiment [2] was “inactive” each time. The MIC in the experiment on Escherichia coli [3] worked out at 64 µg/mL; in the experiment with Escherichia coli [4], 0.5 µg/mL; in experiment [5] it was 8 µg/mL; in experiment [6] it was 4 µg/mL; in [7] it was 2 µg/mL; in experiment [8] it was 2 µg/mL. The fold change (FC) in [9] was 4. The half-maximal inhibitory concentration (IC50) on Beta-lactamase L1 [10] is 290 nM. This compound also came in with a Ki at Beta-lactamase L1 [11] of 170 nM.
Turning to `CSCC[C@H](NC(=O)Cc1cccs1)C(=O)SCC(=O)O`, the IC50 in [14] stood at 123 µM; in experiment [1], 13.3 µM; against Beta-lactamase L1 [10], 18 nM. Also, the MIC was > 64 µg/mL with Escherichia coli [3]; 0.5 µg/mL with Escherichia coli [4]; 8 µg/mL in experiment [5]; 4 µg/mL in experiment [6]; 1 µg/mL in experiment [7]; 2 µg/mL in [8]. In [9], the fold change (FC) came to 4. At Beta-lactamase L1 [11], this compound registered a Ki of 110 nM.
For the compound `O=C(O)CSC(=O)[C@H](Cc1ccccc1)NC(=O)Cc1cccs1`, the half-maximal inhibitory concentration (IC50) amounted to 36.3 µM in experiment [13], 65.4 µM in experiment [1] and 2900 nM at Beta-lactamase L1 [10]. Further, in experiment [2], the inhibition result was “inactive”. Besides, the MIC was 64 µg/mL in the experiment with Escherichia coli [3]; 0.5 µg/mL with Escherichia coli [4]; 8 µg/mL in [5]; 4 µg/mL in experiment [6]; 1 µg/mL in [7]; 4 µg/mL in [8]. Besides, the fold change (FC) in experiment [9] came to 2. On Beta-lactamase L1 [11], this compound yielded a Ki of 950 nM.
Regarding `CC(C)C[C@H](NC(=O)Cc1cccs1)C(=O)SCC(=O)O`, the concentration for half-maximal inhibition (IC50) was 28.5 µM in experiment [13], 3.6 µM in experiment [1] and 69 nM against Beta-lactamase L1 [10]. The inhibition entry in [2] is “inactive”. In addition, the MIC in the experiment with Escherichia coli [3] is 64 µg/mL; in the experiment on Escherichia coli [4] it was 0.5 µg/mL; in experiment [5] it was 4 µg/mL; in experiment [6], 4 µg/mL; in experiment [7], 1 µg/mL; in experiment [8] it was 2 µg/mL. Further, the fold change (FC) in experiment [9] is 4. For the same compound, at Beta-lactamase L1 [11], the Ki was 210 nM.
For the compound `O=C(O)CSC(=O)[C@@H]1CCCN1C(=O)Cc1cccs1`, the inhibition result in experiment [15] and in [2] was “inactive” in each case. In addition, the MIC was determined as 64 µg/mL in the experiment on Escherichia coli [3]; 0.5 µg/mL in the experiment with Escherichia coli [4]; 8 µg/mL in experiment [5]; 4 µg/mL in experiment [6]; 2 µg/mL in experiment [7]; 2 µg/mL in [8]. The fold change (FC) in experiment [9] came out at 4. Further, the concentration for half-maximal inhibition (IC50) against Beta-lactamase L1 [10] turned out to be 450 nM. This compound registered a Ki at Beta-lactamase L1 [11] of 870 nM.
For the compound `O=C(O)CSC(=O)[C@H](CCCCNC(=O)Cc1cccs1)NC(=O)Cc1cccs1`, the inhibition result in [15] and in [2] was “inactive” each time. Besides, the MIC was determined as 64 µg/mL in the experiment on Escherichia coli [3]; 0.5 µg/mL in the experiment on Escherichia coli [4]; 4 µg/mL in [5]; 4 µg/mL in experiment [6]; 2 µg/mL in experiment [7]; 4 µg/mL in experiment [8]. Further, the fold change (FC) in experiment [9] was determined as 2. The concentration for half-maximal inhibition (IC50) on Beta-lactamase L1 [10] amounted to 1080 nM. Also, on Beta-lactamase L1 [11], the Ki stood at 190 nM.
As to `O=C(O)CSC(=O)CNC(=O)Cc1cccs1`, the values for the IC50 (in [13]; in experiment [1]; at Beta-lactamase L1 [10]) were 28.7 µM, 61.5 µM and 840 nM, respectively. In addition, the inhibition entry in experiment [2] was “inactive”. For the same compound, the MIC in the experiment on Escherichia coli [3] came out at 64 µg/mL; with Escherichia coli [4] it was 0.5 µg/mL; in experiment [5], 4 µg/mL; in experiment [6], 4 µg/mL; in [7] it was 1 µg/mL; in experiment [8], 4 µg/mL. In addition, the fold change (FC) in [9] is 2. For the same compound, the inhibitory constant (Ki) at Beta-lactamase L1 [11] was 280 nM.
`C[C@H](NC(=O)Cc1cccs1)C(=O)SCC(=O)O`: the 50% inhibitory concentration (IC50) in experiment [13] came to 95.7 µM; in experiment [1] it was 46.3 µM; against Beta-lactamase L1 [10], 910 nM. In addition, the inhibition entry in experiment [2] is “inactive”. Moreover, the MIC in the experiment with Escherichia coli [3] is > 64 µg/mL; in the experiment on Escherichia coli [4], 0.5 µg/mL; in [5], 4 µg/mL; in experiment [6], 4 µg/mL; in experiment [7], 1 µg/mL; in [8], 2 µg/mL. Further, the fold change (FC) in experiment [9] came out at 4. On Beta-lactamase L1 [11], this compound displayed a Ki of 410 nM.
